Experimental data pooled from the literature.
Protocols differ between the studies behind these lines.
Chymotrypsinogen A: Chymotrypsinogen A (Bos taurus, UniProt P00766)
lecA: PA-I galactophilic lectin (lecA, Pseudomonas aeruginosa, UniProt Q05097)

Cc1ccc2c(c1)c1c3n2CCNC3CCC1 (centres unmarked) — Ki (Amine oxidase [flavin-containing] A (Maoa, Rattus norvegicus, UniProt P21396); enzyme activity; inhibitor; pH 7.5): 0.77 µM
CCCC[C@H](NC(=O)[C@H](CCC(N)=O)NC(=O)[C@H](CO)NC(=O)CCCCCN)C(=O)N[C@@H](Cc1ccccc1)B(O)O — Ki (Chymotrypsinogen A; enzyme activity; inhibitor; fluorescence): 0.00377 µM
OCC(F)(F)F — Ki (ADH1 (Saccharomyces cerevisiae, UniProt P00330, W55R); enzyme activity; inhibitor): 74000 µM
CCn1c(-c2nc3cc(C(=O)N4CCC[C@@H](N)C4)cc(OC)c3n2C)cc2cccnc21 — Ki (Protein-arginine deiminase type-3 (PADI3, Homo sapiens, UniProt Q9ULW8); enzyme activity; inhibitor): 925 µM
[N-]=[N+]=NCCC(=O)Nc1ccc(S[C@@H]2O[C@H](CO)[C@H](O)[C@H](O)[C@H]2O)cc1 — Ki (lecA; ligand displacement; FP): 3.96 µM
CCCC[C@H](NC(=O)[C@H](CCCCN)NC(=O)[C@H](CO)NC(=O)[C@H](CO)NC(=O)OCc1ccccc1)C(=O)N[C@@H](CCCBr)B(O)O — Ki (Chymotrypsinogen A; enzyme activity; inhibitor; fluorescence): 0.197 µM
C/C(=C\C(=O)OCCCCCCCCC(=O)O)C[C@@H]1OC[C@H](C[C@@H]2O[C@H]2[C@@H](C)[C@H](C)O)[C@@H](O)[C@H]1O — Ki (Isoleucine--tRNA ligase (ileS, Escherichia coli K-12, UniProt P00956); enzyme activity; inhibitor; absorbance): 0.0008 µM
O=C(CCCCn1cc(CN2CCN(c3cc4c(cc3F)c(=O)c(C(=O)O)cn4C3CC3)CC2)nn1)Nc1ccc(S[C@@H]2O[C@H](CO)[C@H](O)[C@H](O)[C@H]2O)cc1 — Ki (lecA; ligand displacement; FP): 3.27 µM
O=[N+]([O-])c1ccc(O[C@@H]2O[C@H](CO)[C@H](O)[C@H](O)[C@H]2O)cc1 — Ki (lecA; ligand displacement; FP): 26.9 µM
[N-]=[N+]=NCCCCC(=O)Nc1ccc(S[C@@H]2O[C@H](CO)[C@H](O)[C@H](O)[C@H]2O)cc1 — Ki (lecA; ligand displacement; FP): 3.67 µM
CCCC[C@H](NC(=O)[C@H](CCC(N)=O)NC(=O)[C@H](CO)NC(=O)C[C@@H](Cc1ccc2ccccc2c1)NC(=O)CCCCCN)C(=O)N[C@@H](Cc1ccccc1)B(O)O — Ki (Chymotrypsinogen A; enzyme activity; inhibitor; fluorescence): 0.00721 µM
NC(=O)C1=CN([C@@H]2O[C@H](COP(=O)(O)OP(=O)(O)OC[C@H]3O[C@@H](n4cnc5c(N)ncnc54)[C@H](O)[C@@H]3O)[C@@H](O)[C@H]2O)C=CC1 — Ki (ADH1 (Saccharomyces cerevisiae, UniProt P00330, W83R); enzyme activity; inhibitor): 24 µM
CCCC[C@H](NC(=O)[C@H](CCC(N)=O)NC(=O)[C@H](CO)NC(=O)[C@H](C)NC(=O)CCCCCN)C(=O)N[C@@H](CCCBr)B(O)O — Ki (Chymotrypsinogen A; enzyme activity; inhibitor; fluorescence): 0.166 µM
[N-]=[N+]=NCC(=O)Nc1ccc(S[C@@H]2O[C@H](CO)[C@H](O)[C@H](O)[C@H]2O)cc1 — Ki (lecA; ligand displacement; FP): 4.16 µM
